Experimental data from different studies.
Organism: Acinetobacter baumannii
Effect on: microbial growth

SMILES	method	strain	time	notes	MIC
N=C(N)c1ccc(OCCC(CCOc2ccc(C(=N)N)cc2)c2ccccc2)cc1 (centres unmarked)	broth dilution	ATCC17978			> 200 µg/mL
CO[C@@H](C(N)=O)[C@H](NC(=O)c1ccc(NC(=O)c2ccc(C#N)cc2)cc1)C(=O)Nc1ccc(C(=O)Nc2ccc(C(=O)Nc3ccc(C(=O)O)cc3)c(O)c2OC(C)C)cc1		DSM30008			1 µg/mL
CN(C)c1cc(NC(=O)CNC(C)(C)C)c(O)c2c1C[C@H]1C[C@H]3[C@H](N(C)C)C(O)=C(C(N)=O)C(=O)[C@@]3(O)C(O)=C1C2=O		ATCC19606			1.2 µg/mL
NC1CCc2c1[nH]c1ccc(Cl)c(Cl)c21 (centres unmarked)	broth dilution	ATCC19606			8 µg/mL
CN[C@H](CC(C)C)C(=O)N[C@H]1C(=O)N[C@@H](CC(N)=O)C(=O)N[C@H]2C(=O)N[C@H]3C(=O)N[C@H](C(=O)N[C@H](C(=O)O)c4cc(O)cc(O)c4-c4cc3ccc4O)[C@H](O)c3ccc(c(Cl)c3)Oc3cc2cc(c3O[C@@H]2O[C@H](CO)[C@@H](O)[C@H](O)[C@H]2O[C@H]2C[C@](C)(N)[C@H](O)[C@H](C)O2)Oc2ccc(cc2Cl)[C@H]1O	broth dilution	ATCC19606	18 h		> 32 µg/mL
O=C(O)c1ccc(-n2cc(/C=N/Nc3ccccc3F)c(-c3ccc4ccccc4c3)n2)cc1		ATCCBAA1605			25 µg/mL
N#Cc1ccc(N/N=C/c2cn(-c3ccc(C(=O)O)cc3)nc2-c2ccc(F)cc2)cc1		ATCCBAA1605			> 25 µg/mL
O=C(Nc1ccc2c(c1)OC(F)(F)O2)Nc1ccc(Cl)c(C(F)(F)F)c1		DSM30007			> 100 µM
CC1(C)S[C@@H]2[C@H](NC(=O)C(C(=O)O)c3ccccc3)C(=O)N2[C@H]1C(=O)O (some centres unmarked)	broth dilution				44.3 µM
CN(C)CC(C)(C)CNc1nc(F)c2c(c1O)C(=O)C1=C(O)[C@]3(O)C(=O)C(C(N)=O)=C(O)[C@@H](N(C)C)[C@@H]3C[C@@H]1C2.Cl	broth dilution	ATCC19606			4 µg/mL
N=C(N)c1ccc(OCCCCCOc2ccc(C(=N)N)cc2)cc1	broth dilution	ATCC17978			> 200 µg/mL
CNC(C)C1CCC(N)C(OC2C(N)CC(N)C(OC3OCC(C)(O)C(NC)C3O)C2O)O1 (centres unmarked)					0.5 to 1 µg/mL
COc1c2c(c(O)c3cc(F)ccc13)C(=O)C1=C(O)[C@]3(O)C(=O)C(C(N)=O)=C(O)[C@@H](N(C)C)[C@@H]3C[C@@H]1C2	broth dilution	ATCC19606			2 µg/mL
O=C(O)c1ccc(-n2cc(/C=N/Nc3ccc(Br)cc3)c(-c3ccc4ccccc4c3)n2)cc1		ATCCBAA1605			12.5 µg/mL
CCCCCCC/C=C/C(=O)N1C(=O)/C(=C(\O)c2ccccc2)C(=O)C1CC(C)C (centres unmarked)		ATCC19606			> 200 µg/mL
Cc1nc(Cl)c2c(c1O)C(=O)C1=C(O)[C@]3(O)C(=O)C(C(N)=O)=C(O)[C@@H](N(C)C)[C@@H]3C[C@@H]1C2.Cl	broth dilution	ATCC19606			4 µg/mL
CCn1cc(C(=O)O)c(=O)c2cc(F)c(N3CCNCC3)cc21	broth dilution	BAA747			16 µM
CN(C)[C@@H]1C(O)=C(C(N)=O)C(=O)[C@@]2(O)C(O)=C3C(=O)c4c(O)c(N)nc(F)c4C[C@H]3C[C@@H]12.Cl.Cl	broth dilution	ATCC19606			0.5 µg/mL
CN(C)[C@@H]1C(O)=C(C(N)=O)C(=O)[C@@]2(O)C(O)=C3C(=O)c4c(cc5ccc(CN(C)S(C)(=O)=O)cc5c4O)C[C@H]3C[C@@H]12	broth dilution	ATCC19606			32 µg/mL

SMILES	method	strain	time	notes	MIC
NC[C@H]1O[C@H](O[C@H]2[C@H](O)[C@@H](O[C@H]3O[C@H](CO)[C@@H](O)[C@H](N)[C@H]3O)[C@H](N)C[C@@H]2N)[C@H](N)C[C@@H]1O	broth dilution				2.6 µM
CN(C)c1ccc(O)c2c1C[C@H]1C[C@H]3[C@H](N(C)C)C(O)=C(C(N)=O)C(=O)[C@@]3(O)C(O)=C1C2=O	broth dilution	ATCC19606			0.063 µg/mL
NC1CCCCc2c1[nH]c1ccc(Br)cc21 (centres unmarked)	broth dilution	ATCC19606			16 µg/mL
O=C(CCCCCCCC[P+](c1ccccc1)(c1ccccc1)c1ccccc1)Nc1cc(O)c(O)c(O)c1.[Br-]	broth dilution	ATCC19606	18 h		> 32 µg/mL
CC(C)CCNc1nc(Cl)c2c(c1O)C(=O)C1=C(O)[C@]3(O)C(=O)C(C(N)=O)=C(O)[C@@H](N(C)C)[C@@H]3C[C@@H]1C2.Cl.Cl.Cl	broth dilution	ATCC19606			4 µg/mL
N=C(N)c1ccc(OCc2cc(COc3ccc(C(=N)N)cc3)cc(-c3ccccc3)c2)cc1	broth dilution	ATCC17978			> 200 µg/mL
O=C(Cc1ccc(O)c(O)c1)NCCCCCCCC[P+](c1ccccc1)(c1ccccc1)c1ccccc1.[Br-]	broth dilution	ATCC19606	18 h		> 32 µg/mL
C[C@@H](O)[C@H]1C(=O)N2C(C(=O)O)=C(S[C@@H]3CN[C@H](C(=O)N(C)C)C3)[C@H](C)[C@H]12	broth dilution	ATCC19606			0.5 µg/mL
O=C(O)c1ccc(-n2cc(/C=N/Nc3cccc(Br)c3)c(-c3ccc(F)cc3)n2)cc1		ATCCBAA1605			12.5 µg/mL
CCCCCCC/C=C/C(=O)N1CC(=O)/C(=C(\C)O)C1=O		ATCC19606			100 µg/mL
CN(C)[C@@H]1C(O)=C(C(N)=O)C(=O)[C@@]2(O)C(O)=C3C(=O)c4c(cc5ccc(-c6cccnc6)cc5c4O)C[C@H]3C[C@@H]12	broth dilution	ATCC19606			32 µg/mL
CN[C@@H]1[C@H](O[C@H]2[C@H](O[C@H]3[C@H](O)[C@@H](O)[C@H](N=C(N)N)[C@@H](O)[C@@H]3N=C(N)N)O[C@@H](C)[C@]2(O)C=O)O[C@@H](CO)[C@H](O)[C@H]1O		ATCC19606			> 2000 µg/mL
CCCCC(=O)N1C(=O)/C(=C(/C)O)C(=O)C1CC(C)C (centres unmarked)		ATCC19606			> 200 µg/mL
CN(C)[C@@H]1C(O)=C(C(N)=O)C(=O)[C@@]2(O)C(O)=C3C(=O)c4c(cc5ccc(CN6CC(F)(F)C6)cc5c4O)C[C@H]3C[C@@H]12	broth dilution	ATCC19606			32 µg/mL
CCCCCCC/C=C/C(=O)N1C(=O)/C(=C(\O)c2ccc(F)cc2)C(=O)C1CC(C)C (centres unmarked)		ATCC19606			> 200 µg/mL
C[C@@H](O)[C@H]1C(=O)N2C(C(=O)O)=C(S[C@@H]3CN[C@H](C(=O)N(C)C)C3)[C@H](C)[C@H]12				clinical isolate	128 µg/mL
O=C(CCc1cc(O)c(O)c(O)c1)NCCCCCCCC[P+](c1ccccc1)(c1ccccc1)c1ccccc1.[Br-]	broth dilution	ATCC19606	18 h		> 32 µg/mL
NCC[C@H](O)C(=O)N[C@@H]1C[C@H](N)[C@@H](O[C@H]2O[C@H](CN)[C@@H](O)[C@H](O)[C@H]2O)[C@H](O)[C@H]1O[C@H]1O[C@H](CO)[C@@H](O)[C@H](N)[C@H]1O					2 µg/mL
CCCCCCC/C=C/C(=O)N1C(=O)/C(=C(\O)C2CCNCC2)C(=O)C1CC(C)C (centres unmarked)		ATCC19606			50 µg/mL
